Results from ChEMBL document CHEMBL1153007, “Mono and bis-6-arylbenzimidazo[1,2-c]quinazolines: a new class of antimicrobial agents” (2009).
Values after ≈ are worked out from the molar mass of the structure shown.

Key:
[1] = system: Aspergillus niger; experiment: Antifungal activity against Aspergillus niger at 1000 ug/ml after 72 hrs by agar diffusion method; type: functional; settings: read-out: IZ
Summary of the method: (§1)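 Strains grown and maintained on Sabouraud glucose agar. Test solution at 1000 µg/ml placed in bores cut in the agar. Plates incubated at 26 °C for 72 h, then the zone of inhibition around each bore was measured. Ketoconazole plates as standard; one-way ANOVA at p ≤ 0.05.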

[2] = system: Klebsiella pneumoniae; experiment: Antibacterial activity against Klebsiella pneumoniae at 1000 ug/ml after 24 hrs by agar diffusion method; type: functional; settings: read-out: IZ
Summary of the method: (§2)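 Cup-plate agar diffusion on nutrient agar. Cultures grown overnight in NA broth at 37 °C and swabbed onto plates. Test solution at 1000 μg/ml added to 6 mm bores. Plates incubated at 37 °C for 24 h; zone of inhibition measured. Ampicillin plate as standard; one-way ANOVA at p ≤ 0.05.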

[3] = system: Salmonella enterica subsp. enterica; experiment: Antibacterial activity against Salmonella Typhimurium at 1000 ug/ml after 24 hrs by agar diffusion method; type: functional, Salmonella enterica subsp. enterica serovar Typhimurium; settings: read-out: IZ; summary of the method: as §2
[4] = system: Trichoderma viride; experiment: Antifungal activity against Trichoderma viride at 1000 ug/ml after 72 hrs by agar diffusion method; type: functional; settings: read-out: IZ; summary of the method: as §1
[5] = system: Streptococcus pyogenes; experiment: Antibacterial activity against Streptococcus pyogenes at 1000 ug/ml after 24 hrs by agar diffusion method; type: functional; settings: read-out: IZ; summary of the method: as §2
[6] = system: Candida albicans; experiment: Antifungal activity against Candida albicans at 1000 ug/ml after 72 hrs by agar diffusion method; type: functional; settings: read-out: IZ; summary of the method: as §1
[7] = system: Staphylococcus aureus; experiment: Antibacterial activity against Staphylococcus aureus at 1000 ug/ml after 24 hrs by agar diffusion method; type: functional; settings: read-out: IZ; summary of the method: as §2
[8] = system: Bacillus subtilis; experiment: Antibacterial activity against Bacillus subtilis at 1000 ug/ml after 24 hrs by agar diffusion method; type: functional; settings: read-out: IZ; summary of the method: as §2
[9] = system: Escherichia coli; experiment: Antibacterial activity against Escherichia coli at 1000 ug/ml after 24 hrs by agar diffusion method; type: functional; settings: read-out: IZ; summary of the method: as §2
[10] = system: Candida albicans; experiment: Antifungal activity against Candida albicans after 72 hrs by liquid dilution method; type: functional
Summary of the method: (§3)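 Liquid dilution in tubes: 1 ml compound solution (stocks 2.5–50 µg/ml, prepared in appropriate solvent) plus 0.2 ml fungal inoculum and 3.8 ml sterile water; checked for turbidity. MIC taken as lowest concentration with no visible growth. Ketoconazole as reference.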

[11] = system: Escherichia coli; experiment: Antibacterial activity against Escherichia coli after 24 hrs by liquid dilution method; type: functional
Summary of the method: (§4)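 Liquid dilution in tubes: 1 ml compound solution (stocks 2.5, 5, 10, 15, 20, 25, 30, 35, 40, 45, 50 µg/ml, prepared in appropriate solvent) plus 0.2 ml bacterial inoculum and 3.8 ml sterile water; incubated 24 h, checked for turbidity. MIC taken as lowest concentration with no growth. Ampicillin as reference.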

[12] = system: Aspergillus niger; experiment: Antifungal activity against Aspergillus niger after 24 hrs by liquid dilution method
[13] = system: Trichoderma viride; experiment: Antifungal activity against Trichoderma viride after 24 hrs by liquid dilution method
[14] = system: Klebsiella pneumoniae; experiment: Antibacterial activity against Klebsiella pneumoniae after 24 hrs by liquid dilution method; type: functional; summary of the method: as §4
[15] = system: Staphylococcus aureus; experiment: Antibacterial activity against Staphylococcus aureus after 24 hrs by liquid dilution method; type: functional; summary of the method: as §4
[16] = system: Bacillus subtilis; experiment: Antibacterial activity against Bacillus subtilis after 24 hrs by liquid dilution method; type: functional; summary of the method: as §4
[17] = system: Salmonella enterica subsp. enterica; experiment: Antibacterial activity against Salmonella Typhimurium after 24 hrs by liquid dilution method; type: functional, Salmonella enterica subsp. enterica serovar Typhimurium; summary of the method: as §4
[18] = system: Streptococcus pyogenes; experiment: Antibacterial activity against Streptococcus pyogenes after 24 hrs by liquid dilution method; type: functional; summary of the method: as §4
[19] = system: Trichoderma viride; experiment: Antifungal activity against Trichoderma viride after 72 hrs by liquid dilution method; type: functional; summary of the method: as §3
[20] = system: Aspergillus niger; experiment: Antifungal activity against Aspergillus niger after 72 hrs by liquid dilution method; type: functional; summary of the method: as §3

SMILES	zone of inhibition at 1000 µg/mL [1]	zone of inhibition at 1000 µg/mL [2]	zone of inhibition at 1000 µg/mL [3]	zone of inhibition at 1000 µg/mL [4]	zone of inhibition at 1000 µg/mL [5]	zone of inhibition at 1000 µg/mL [6]	zone of inhibition at 1000 µg/mL [7]	zone of inhibition at 1000 µg/mL [8]	zone of inhibition at 1000 µg/mL [9]	MIC [10]	MIC [11]	MIC [12]	MIC [13]	MIC [14]	MIC [15]	MIC [16]	MIC [17]	MIC [18]	MIC [19]	MIC [20]
c1coc(-c2nc3ccccc3c3nc4ccccc4n23)c1	13 mm	12 mm	15 mm	6 mm	18 mm	11 mm	25 mm	21 mm	20 mm	–	–	–	–	–	–	–	–	–	–	–
c1c[nH]c(-c2nc3ccccc3c3nc4ccccc4n23)c1	11 mm	12 mm	14 mm	9 mm	13 mm	9 mm	22 mm	18 mm	18 mm	–	–	–	–	–	–	–	–	–	–	–
c1cc(-c2nc3ccccc3c3nc4ccccc4n23)nc(-c2nc3ccccc3c3nc4ccccc4n23)c1	50 mm	49 mm	46 mm	45 mm	50 mm	50 mm	52 mm	45 mm	50 mm	5 µg/mL (≈ 9.74 µM)	5 µg/mL (≈ 9.74 µM)	2.5 µg/mL (≈ 4.87 µM)	10 µg/mL (≈ 19.5 µM)	5 µg/mL (≈ 9.74 µM)	2.5 µg/mL (≈ 4.87 µM)	15 µg/mL (≈ 29.2 µM)	5 µg/mL (≈ 9.74 µM)	10 µg/mL (≈ 19.5 µM)	–	–
c1ccc(-c2nc3ccccc3c3nc4ccccc4n23)c(-c2nc3ccccc3c3nc4ccccc4n23)c1	16 mm	15 mm	12 mm	13 mm	15 mm	13 mm	18 mm	14 mm	20 mm	–	–	–	–	–	–	–	–	–	–	–
c1cc(-c2nc3ccccc3c3nc4ccccc4n23)cc(-c2nc3ccccc3c3nc4ccccc4n23)c1	18 mm	18 mm	15 mm	12 mm	15 mm	15 mm	21 mm	18 mm	19 mm	–	–	–	–	–	–	–	–	–	–	–
c1ccc2c(c1)nc(-c1ccc(-c3nc4ccccc4c4nc5ccccc5n34)cc1)n1c3ccccc3nc21	21 mm	18 mm	14 mm	13 mm	18 mm	16 mm	25 mm	19 mm	21 mm	–	–	–	–	–	–	–	–	–	–	–
c1ccc(-c2nc3ccccc3c3nc4ccccc4n23)cc1	10 mm	16 mm	12 mm	9 mm	13 mm	10 mm	18 mm	14 mm	18 mm	–	–	–	–	–	–	–	–	–	–	–
c1ccc2c(c1)nc(-c1ccc(-c3nc4ccccc4c4nc5ccccc5n34)s1)n1c3ccccc3nc21	55 mm	50 mm	46 mm	48 mm	52 mm	51 mm	55 mm	50 mm	51 mm	2.5 µg/mL (≈ 4.82 µM)	2.5 µg/mL (≈ 4.82 µM)	2.5 µg/mL (≈ 4.82 µM)	5 µg/mL (≈ 9.64 µM)	5 µg/mL (≈ 9.64 µM)	2.5 µg/mL (≈ 4.82 µM)	10 µg/mL (≈ 19.3 µM)	5 µg/mL (≈ 9.64 µM)	5 µg/mL (≈ 9.64 µM)	–	–
c1csc(-c2nc3ccccc3c3nc4ccccc4n23)c1	51 mm	36 mm	40 mm	46 mm	50 mm	48 mm	51 mm	45 mm	50 mm	15 µg/mL (≈ 49.8 µM)	10 µg/mL (≈ 33.2 µM)	5 µg/mL (≈ 16.6 µM)	–	15 µg/mL (≈ 49.8 µM)	5 µg/mL (≈ 16.6 µM)	15 µg/mL (≈ 49.8 µM)	15 µg/mL (≈ 49.8 µM)	10 µg/mL (≈ 33.2 µM)	10 µg/mL (≈ 33.2 µM)	–
c1ccc(-c2nc3ccccc3c3nc4ccccc4n23)nc1	49 mm	35 mm	38 mm	45 mm	49 mm	48 mm	50 mm	42 mm	51 mm	15 µg/mL (≈ 50.6 µM)	15 µg/mL (≈ 50.6 µM)	10 µg/mL (≈ 33.7 µM)	–	20 µg/mL (≈ 67.5 µM)	10 µg/mL (≈ 33.7 µM)	20 µg/mL (≈ 67.5 µM)	20 µg/mL (≈ 67.5 µM)	15 µg/mL (≈ 50.6 µM)	15 µg/mL (≈ 50.6 µM)	–
CC1(C)S[C@@H]2[C@H](NC(=O)[C@H](N)c3ccccc3)C(=O)N2[C@H]1C(=O)O [AMPICILLIN]	–	45 mm	45 mm	–	35 mm	–	48 mm	39 mm	40 mm	–	15 µg/mL (≈ 42.9 µM)	–	–	10 µg/mL (≈ 28.6 µM)	10 µg/mL (≈ 28.6 µM)	20 µg/mL (≈ 57.2 µM)	10 µg/mL (≈ 28.6 µM)	25 µg/mL (≈ 71.5 µM)	–	–
CC(=O)N1CCN(c2ccc(OCC3COC(Cn4ccnc4)(c4ccc(Cl)cc4Cl)O3)cc2)CC1 (centres undefined) [KETOCONAZOLE]	45 mm	–	–	41 mm	–	40 mm	–	–	–	25 µg/mL (≈ 47 µM)	–	–	20 µg/mL (≈ 37.6 µM)	–	–	–	–	–	–	15 µg/mL (≈ 28.2 µM)
